Reference: ChEMBL document CHEMBL1799951, “FimH antagonists for the oral treatment of urinary tract infections: from design and synthesis to in vitro and in vivo evaluation” (J Med Chem, 2010)
Active and inactive are the calls of the source. No cut-off for these calls is given here.

Tests used:
[1] = Cmax in plasma of urinary tract infection C3H/HeN mouse model at 50 mg/kg, iv administered as single dose measured after 6 hrs by LC-MS analysis; type: ADME, organism-based; design: dose 50 mg/kg, route intravenous
How it was run: (§1)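 Female C3H/HeN mice (19-25 g) dosed once iv at 50 mg/kg in 100 μL PBS via tail vein. Blood and urine (10 μL) sampled at 6 min, 30 min, 1, 2, 4, 6, 8 and 24 h. Proteins precipitated with methanol, centrifuged, and supernatant quantified by LC-MS.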

[2] = Permeability coefficient, log Pe of the compound by PAMPA method; type: ADME
How it was run: (§2)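 PAMPA with GIT-0 lipid, donor analyte 50 μM at pH 5.0, 6.2 and 7.4 in quadruplicate, 16 h undisturbed incubation. Donor and acceptor quantified by UV and LC-MS.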

[3] = AUC (0 to 24 hrs) in plasma of urinary tract infection C3H/HeN mouse model at 50 mg/kg, iv administered as single dose measured after 6 hrs by LC-MS analysis; type: ADME, organism-based; design: time < 24 hr, dose 50 mg/kg, route intravenous; how it was run: as §1
[4] = Plasma protein binding […] by LC-MS analysis; type: ADME, cell-free; details: read-out: PPB (converted)
[5] = AUC (0 to 24 hrs) in urine of urinary tract infection C3H/HeN mouse model at 50 mg/kg, iv administered as single dose measured after 6 hrs by LC-MS analysis; type: ADME, organism-based; design: time < 24 hr, dose 50 mg/kg, route intravenous; how it was run: as §1
[6] = Cmax in urine of urinary tract infection C3H/HeN mouse model at 50 mg/kg, iv administered as single dose measured after 6 hrs by LC-MS analysis; type: ADME, organism-based; design: dose 50 mg/kg, route intravenous; how it was run: as §1
[7] = target: Type 1 fimbrin D-mannose specific adhesin (Escherichia coli K-12) (UniProt P08191); assay: Ratio IC50 for compound to IC50 for n-heptyl R-D-mannopyranoside for His-tagged FimH expressed in Escherichia coli HM125
How it was run: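 FimH-CRD-Th-6His (10 μg/mL) coated overnight at 4 °C in 20 mM HEPES, 150 mM NaCl, 1 mM CaCl2, pH 7.4, then blocked with 3% BSA. 4-fold compound dilutions in 5% DMSO competed with streptavidin-peroxidase TM-PAA polymer for 3 h at 25 °C. ABTS read at 415 nm, duplicates. IC50 divided by the IC50 of the heptyl mannoside reference run on the same plate.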

[8] = target: Mannose-binding protein C (Homo sapiens) (UniProt P11226); assay: Binding affinity to MBP at 1 mM
How it was run: (§3)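 FimH-CRD (10 μg/mL), DC-SIGN-CRD-Fc (2.5 μg/mL) or MBP (10 μg/mL) coated overnight at 4 °C in 20 mM HEPES pH 7.4, 150 mM NaCl, 10 mM CaCl2. Competition against streptavidin-peroxidase TM-PAA polymer as in the FimH ELISA, test compounds at 1 mM. D-mannose at 50 mM as positive control.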

[9] = Dissociation constant, pKa of the compound by NMR spectrometric analysis; type: physicochemical
Liver = assay: Metabolic stability of the compound in mouse liver microsomes assessed as Cyp 450-mediated degradation at 2 uM after 30 mins by LC-MS analysis in presence of NADPH; details: 0.5 h
Escherichia coli [10] = assay: Antibacterial activity against Escherichia coli […] infected in urinary tract infection C3H/HeN mouse model assessed as log reduction in bacterial count in kidney of mouse at 50 mg/kg, iv administered as single dose 1 hr before infection and measured after 3 hrs post infection; type: functional, organism-based; design: dose 50 mg/kg
How it was run: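 Female C3H/HeN mice given antagonist iv (100 μL PBS, tail vein) or po as suspension, then infected. Infection: isoflurane anaesthesia, bladder emptied, 50 μL UTI89 at about 10^9-10^10 CFU/mL via transurethral catheter. Six mice per group, killed 3 h post-inoculation. Kidneys plated on EMB agar. Reduction taken against the 3 h untreated control mean; Mann-Whitney test.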

[11] = target: Type 1 fimbrin D-mannose specific adhesin (Escherichia coli K-12, UniProt P08191); assay: Competitive inhibition of His-tagged FimH carbohydrate recognizing domain expressed in Escherichia coli HM125 using ABTS-substrate after 3 hrs by […] assay
How it was run: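 FimH-CRD-Th-6His from E. coli HM125 coated at 10 μg/mL overnight at 4 °C and blocked with 3% BSA. 4-fold compound dilutions in HEPES buffer pH 7.4 (5% DMSO) plus streptavidin-peroxidase TM-PAA polymer, 3 h at 25 °C. ABTS developed 4 min and read at 415 nm. Duplicates; heptyl mannoside reference on each plate.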

[12] = Plasma protein binding in human by miniatured equilibrium dialysis method; type: ADME, cell-free; details: read-out: PPB (converted)
How it was run: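 Human plasma adjusted to pH 7.5 with analyte at 10 μM, dialysed against 0.1 M phosphate pH 7.5 (MWCO 12-14 K) for 5 h at 37 °C in triplicate. Compartments MeCN-precipitated and measured by LC-MS; fb = 1 − cbuffer/cplasma.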

Escherichia coli [13] = assay: Antibacterial activity against Escherichia coli […] infected in urinary tract infection C3H/HeN mouse model assessed as log reduction in bacterial CFU in bladder of mouse at 50 mg/kg, iv administered as single dose 1 hr before infection and measured after 3 hrs post infection; type: functional
How it was run: (§4)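 Female C3H/HeN mice dosed iv into the tail vein in 100 μL PBS, then infected transurethrally under isoflurane with 50 μL UPEC UTI89 (~10^9–10^10 CFU/mL; LB 24 h static 37 °C, PBS-washed). Six mice per group, killed 3 h post-inoculation. Urine, bladder and kidneys plated on EMB agar. Log CFU reduction taken against the 3 h untreated control baseline; Mann-Whitney test.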

[14] = Thermodynamic solubility of the compound at pH 6.5 after 24 hrs by LC-MS analysis; type: physicochemical; details: buffer, read-out: Therm_solubility
How it was run: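 1 mg solid in 250 μL 50 mM phosphate pH 6.5, sonicated 15 min, shaken 2 h at 25 °C, left 24 h. pH measured, then filtered and diluted; concentration determined by LC-MS.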

Escherichia coli [15] = assay: Antibacterial activity against Escherichia coli […] infected in urinary tract infection C3H/HeN mouse model assessed as log reduction in bacterial CFU in urine of mouse at 50 mg/kg, iv administered as single dose 1 hr before infection and measured after 3 hrs post infection; type: functional; how it was run: as §4
[16] = target: T1, CD209 antigen (Homo sapiens) (UniProt Q9NNX6); assay: Binding affinity to Fc-IgG-tagged DC-SIGN carbohydrate recognizing domain at 1 mM; how it was run: as §3
T1 sequence (whole entry): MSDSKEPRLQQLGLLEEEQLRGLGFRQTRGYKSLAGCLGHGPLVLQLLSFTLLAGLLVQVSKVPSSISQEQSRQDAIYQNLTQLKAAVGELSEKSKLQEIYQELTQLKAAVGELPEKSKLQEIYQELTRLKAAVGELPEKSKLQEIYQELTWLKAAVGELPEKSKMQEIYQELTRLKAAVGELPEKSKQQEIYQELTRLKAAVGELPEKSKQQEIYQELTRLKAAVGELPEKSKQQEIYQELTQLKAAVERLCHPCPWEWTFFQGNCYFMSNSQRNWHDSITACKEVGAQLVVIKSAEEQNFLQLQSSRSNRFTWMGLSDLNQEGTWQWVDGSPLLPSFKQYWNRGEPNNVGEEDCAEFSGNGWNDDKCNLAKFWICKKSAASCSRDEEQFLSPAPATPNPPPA

Escherichia coli [17] = assay: Antibacterial activity against Escherichia coli […] infected in urinary tract infection C3H/HeN mouse model assessed as reduction in bacterial count in kidney of mouse at 50 mg/kg, iv administered as single dose 1 hr before infection and measured after 3 hrs post infection
[18] = Permeability of the compound assessed as membrane retention by PAMPA method; type: ADME; how it was run: as §2
Escherichia coli [19] = assay: Antibacterial activity against Escherichia coli […] infected in urinary tract infection C3H/HeN mouse model assessed as log reduction in bacterial CFU in urine of mouse at 50 mg/kg, po administered as single dose 1 hr before infection and measured after 3 hrs post infection; type: functional; details: route intravenous, in the assay text read “iv administered” for “po administered”
[20] = Lipophilicity, log D at pH 7.4 by miniatured shake flask method; type: physicochemical; details: buffer
How it was run: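 Octanol-saturated 0.1 M phosphate pH 7.4 containing analyte at 1 μM, overlaid with octanol at two volume ratios, three wells each. Shaken 2 h at 25 °C, then centrifuged; aqueous phase measured by LC-MS. log D computed from depletion. Accepted when the ratio means agree within 0.1.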

Escherichia coli [21] = assay: Antibacterial activity against Escherichia coli […] infected in urinary tract infection C3H/HeN mouse model assessed as log reduction in bacterial CFU in bladder of mouse at 50 mg/kg, po administered as single dose 1 hr before infection and measured after 3 hrs post infection; type: functional; details: route intravenous, in the assay text read “iv administered” for “po administered”
[22] = Stability of the compound in simulated intestinal fluid assessed as compound remaining after 2 hrs by LC-MS analysis; type: physicochemical; details: read-out: Stability
How it was run: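 Simulated intestinal fluid (phosphate, NaOH, pancreatin, pH 6) at 37 °C, compound at 10 μM, 500 rpm. Samples at 0-120 min MeCN-quenched; LC-MS as % remaining versus initial.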

[23] = Stability of the compound in simulated gastrointestinal fluid assessed as compound remaining after 2 hrs by LC-MS analysis; type: physicochemical; details: read-out: Stability
[24] = AUC (0 to 24 hrs) in urine of urinary tract infection C3H/HeN mouse model at 50 mg/kg, po administered as single dose measured after 6 hrs by LC-MS analysis; type: ADME, organism-based; design: time < 24 hr, dose 50 mg/kg, route oral
How it was run: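 Female C3H/HeN mice (19-25 g) gavaged once at 50 mg/kg. Compound dissolved in DMSO and diluted in 1% Tween-80/PBS as a suspension, or given in 200 μL PBS. Blood and urine sampled at 6 min to 24 h, methanol-precipitated, and analysed by LC-MS. For the prodrug, both parent and carboxylate metabolite were measured.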

Mannose-binding protein C (Homo sapiens), sequence (P11226 whole entry): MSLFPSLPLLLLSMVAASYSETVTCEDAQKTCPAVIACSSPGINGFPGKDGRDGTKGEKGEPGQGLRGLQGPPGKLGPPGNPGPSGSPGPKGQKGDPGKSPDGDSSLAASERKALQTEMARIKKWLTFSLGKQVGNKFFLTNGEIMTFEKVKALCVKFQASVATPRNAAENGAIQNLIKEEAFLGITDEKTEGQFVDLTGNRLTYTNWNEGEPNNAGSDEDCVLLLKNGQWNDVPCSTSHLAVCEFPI
Type 1 fimbrin D-mannose specific adhesin (Escherichia coli K-12), sequence (P08191 whole entry): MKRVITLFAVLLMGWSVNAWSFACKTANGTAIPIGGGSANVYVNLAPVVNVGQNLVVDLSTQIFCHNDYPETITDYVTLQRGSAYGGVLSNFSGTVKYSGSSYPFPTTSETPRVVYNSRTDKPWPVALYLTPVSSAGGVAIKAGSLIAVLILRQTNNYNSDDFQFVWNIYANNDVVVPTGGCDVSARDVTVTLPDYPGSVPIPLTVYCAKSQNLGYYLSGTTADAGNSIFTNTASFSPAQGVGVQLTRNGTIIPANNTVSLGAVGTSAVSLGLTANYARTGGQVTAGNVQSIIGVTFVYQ
Type 1 fimbrin D-mannose specific adhesin, sequence (P08191 whole entry, the tested form may be a part): as the sequence (P08191 whole entry) above

| Cmax [1] [µg/mL] | permeability [2] | AUC(0-t) at 24 h [3] [ng·h/mL] | AUC(0-t) at 24 h [5] [ng·h/mL] | Cmax [6] [µg/mL] | Activity [8] | pKa [9] | Stability (Liver) | solubility thermodynamic at 24 h [14] [µg/mL] | Activity [16] | SMILES | Activity (Escherichia coli [10]) | Activity (Escherichia coli [17]) | also measured |
| --- | --- | --- | --- | --- | --- | --- | --- | --- | --- | --- | --- | --- | --- |
| 34.4 | impermeable | 19300 | 140000 | 510 | inactive | 3.88 | Stable | > 3000 | inactive | O=C([O-])c1ccc(-c2ccc(O[C@H]3O[C@H](CO)[C@@H](O)[C@H](O)[C@@H]3O)cc2)cc1.[Na+] | Active | Active | fraction unbound [4]: 0.27; Ratio IC50 [7]: 0.15; IC50 [11]: 0.0171 µM; fraction unbound [12]: 0.27; FC (Escherichia coli [13]): 4.5; FC (Escherichia coli [15]): >2 |
| 39.4 | impermeable | 20800 | 210000 | 588 | inactive | 3.98 | Stable | > 3000 | inactive | O=C([O-])c1ccc(-c2ccc(O[C@H]3O[C@H](CO)[C@@H](O)[C@H](O)[C@@H]3O)c(Cl)c2)cc1.[Na+] | Active | Active | permeability [18]: 3.5%; FC (Escherichia coli [19]): 2; logD [20]: -0.77; FC (Escherichia coli [21]): 4; remaining at 2 h [22]: 80%; remaining at 2 h [23]: 80%; AUC(0-t) at 24 h [24]: 2700 ng·h/mL |
